Experiment [1] relates to PC-3. The experiment can be described thus: Antiproliferative activity against human PC3 cells by MTT assay. The format is functional, cell-based. The gist of the method: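 PC-3 (ATCC) in supplemented RPMI-1640 with 10% FBS at 37 °C, 5% CO2. Log-phase cells get graded concentrations in triplicate. MTT (5 mg/mL solution) is added for a further 4 h, then dissolved in DMSO and read at 490 nm. IC50 is from the average of three parallel experiments. Negative reference is 0.1% DMSO.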

Experiment [2] has as its system HL-60. The experiment can be described thus: Antiproliferative activity against human HL60 cells after 72 hrs by tryphan blue staining based hematocytometric method. Format: functional, cell-based. Conditions: HL-60, 72 h. The gist of the method: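 HL-60 (ATCC) in RPMI-1640 with 10% heat-inactivated FBS, 1 mM glutamine and penicillin/streptomycin, 37 °C, 5% CO2. Cells at 4.5 × 10^4 cells/mL are exposed to a concentration gradient (DMSO stock diluted in absolute EtOH) for 72 h. Trypan blue is added and total cells are counted on a hematocytometer. IC50 is the mean of three parallel experiments. Negative reference is 0.1% DMSO.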

The subject of experiment [3] is HL-60. The experiment can be described thus: Potency index, ratio of 5-fluorouracil IC50 to compound IC50 for human HL60 cells. The format is functional.
Experiment [4] has as its system PC-3. Nature of the experiment: Potency index, ratio of 5-fluorouracil IC50 to compound IC50 for human PC3 cells. The format is functional.
For experiment [5], the system named is PC-3. Nature of the experiment: Potency index, ratio of camptothecin IC50 to compound IC50 for human PC3 cells. The format is functional.

For orientation: IC50 means the concentration at which inhibition is half-maximal. A higher IC50 goes with weaker potency in that assay. With `COc1cc2c(cc1OC)C1=Cc3c(cc(OC)c(OC)c3Oc3cc4c(cc3OC)-c3c(OC)c(OC)c(OC)c5c3[C@H](C4)N(C)CC5)CN1CC2`, the concentration for half-maximal inhibition (IC50) in the experiment on PC-3 [1] came to 11.6 µM; in the experiment on HL-60 [2], 1.77 µM.

On to `COc1cc2c(c(O)c1OC)CCN(C)[C@H]2Cc1ccc(Oc2c(OC)c(OC)cc3c2cc2c4c(c(OC)c(OC)c(OC)c43)CCN2C)cc1`, for which the 50% inhibitory concentration (IC50) turned out to be 7.1 µM with PC-3 [1] and 4.28 µM in the experiment with HL-60 [2].

On to `CC[C@@]1(O)C(=O)OCc2c1cc1n(c2=O)Cc2cc3ccccc3nc2-1` [CAMPTOTHECIN], for which the IC50 with PC-3 [1] was found to be 6.96 µM; in the experiment on HL-60 [2], 0.92 µM.

Consider `COc1cc2c(c(Oc3ccc(C[C@H]4c5cc(OC)c(OC)c(OC)c5CCN4C)cc3)c1OC)C[C@H]1c3c(c(OC)c(OC)c(OC)c3-2)CCN1C`, for which the IC50 in the experiment with PC-3 [1] is 6.05 µM; in the experiment with HL-60 [2], 1.16 µM.

As for `COc1cc2c(c(Oc3ccc(C[C@H]4c5cc(OC)c(OC)c(OC)c5CC[N@@+]4(C)[O-])cc3)c1OC)C[C@H]1c3c(c(OC)c(OC)c(OC)c3-2)CCN1C`, the half-inhibitory concentration (IC50) with PC-3 [1] is 13.4 µM; in the experiment on HL-60 [2], 5.05 µM.

On to `COc1cc2c(c(O)c1OC)CC[N@+](C)([O-])[C@H]2Cc1ccc(Oc2c3c(cc(OC)c2OC)-c2c(OC)c(OC)c(OC)c4c2[C@H](C3)N(C)CC4)cc1`, for which the results for the IC50 in the experiment with PC-3 [1] and with HL-60 [2] were 12.7 µM and 2.86 µM, respectively.

`COc1cc2c(c(OC)c1OC)CCN(C)[C@H]2Cc1ccc(Oc2c(OC)c(OC)cc3c2cc2c4c(c(OC)c(OC)c(OC)c43)CCN2C)cc1`: the figures for the 50% inhibitory concentration (IC50) with PC-3 [1] and in the experiment on HL-60 [2] were 6.01 µM and 2.12 µM, respectively.

In the case of `COc1cc2c(c3c1OCO3)CCN(C)[C@H]2Cc1ccc(Oc2c(OC)c(OC)cc3c2cc2c4c(c(OC)c(OC)c(OC)c43)CCN2C)cc1`, the half-maximal inhibitory concentration (IC50) with PC-3 [1] is 3.29 µM; in the experiment with HL-60 [2] it was 1.77 µM.

Consider `COc1cc2c(cc1OC)[C@H](Cc1ccc(Oc3c(OC)c(OC)cc4c3cc3c5c(cc(OC)c(OC)c54)CCN3C)cc1)N(C)CC2`, for which the IC50 amounted to 7.86 µM with PC-3 [1] and 4.09 µM in the experiment on HL-60 [2].

For the molecule `COc1cc2c(cc1OC)[C@H](Cc1ccc(Oc3c(OC)c(OC)cc4c3cc3c5c(c(OC)c(OC)c(OC)c54)CCN3C)cc1)N(C)CC2`, the half-maximal inhibitory concentration (IC50) came to 2.56 µM with PC-3 [1] and 2.41 µM in the experiment with HL-60 [2].

In turn, `O=c1[nH]cc(F)c(=O)[nH]1` [FLUOROURACIL] gave an IC50 with PC-3 [1] of 22 µM.

For the molecule `COc1cc2c(c(O)c1OC)CC[N@@+](C)([O-])[C@H]2Cc1ccc(Oc2c3c(cc(OC)c2OC)-c2c(OC)c(OC)c(OC)c4c2[C@H](C3)N(C)CC4)cc1`, the half-maximal inhibitory concentration (IC50) with PC-3 [1] was determined as 18.7 µM; in the experiment with HL-60 [2] it was 4.57 µM.

Regarding `COc1cc2c(cc1OC)[C@H](Cc1ccc(Oc3c4c(cc(OC)c3OC)-c3c(OC)c(OC)c(OC)c5c3[C@H](C4)N(C)CC5)cc1)N(C)CC2` [THALIFABERINE], the values for the 50% inhibitory concentration (IC50) in the experiment with PC-3 [1] and with HL-60 [2] were 7.27 µM and 1.58 µM, respectively.

As to `COc1cc2c(c(O)c1OC)CCN(C)[C@H]2Cc1ccc(Oc2c3c(cc(OC)c2OC)-c2c(OC)c(OC)c(OC)c4c2[C@H](C3)N(C)CC4)cc1`, the 50% inhibitory concentration (IC50) in the experiment on PC-3 [1] amounted to 2.47 µM; with HL-60 [2], 1.01 µM. For the same molecule, the “Ratio IC50” value in the experiment on HL-60 [3] is listed as 2; in the experiment on PC-3 [4] it was 9; with PC-3 [5], 3.

Take `COc1cc2c(cc1OC)[C@H](Cc1ccc(Oc3c4c(cc(OC)c3OC)-c3c(OC)c(OC)cc5c3[C@H](C4)N(C)CC5)cc1)N(C)CC2`: the results for the half-inhibitory concentration (IC50) with PC-3 [1] and with HL-60 [2] were 2.72 µM and 1.44 µM, respectively.

On to `COc1cc2c(cc1OC)-c1cc3c(Oc4cc5c(cc4OC)-c4c(OC)c(OC)c(OC)c6c4[C@H](C5)N(C)CC6)c(OC)c(OC)cc3c(=O)n1CC2`, for which the values for the half-inhibitory concentration (IC50) in the experiment with PC-3 [1] and with HL-60 [2] were 3.72 µM and 10.3 µM, respectively.

Regarding `COc1cc2c(c(Oc3ccc(C[C@H]4c5cc(OC)c(OC)c(OC)c5CC[N@+]4(C)[O-])cc3)c1OC)C[C@H]1c3c(c(OC)c(OC)c(OC)c3-2)CCN1C`, the half-inhibitory concentration (IC50) is 8.35 µM in the experiment with PC-3 [1] and 4.21 µM in the experiment on HL-60 [2].

As to `COc1cc2c(c(O)c1OC)CCN(C)[C@H]2Cc1ccc(Oc2c3c(cc(OC)c2OC)-c2c(OC)c(OC)cc4c2[C@H](C3)N(C)CC4)cc1`, the IC50 in the experiment on PC-3 [1] came out at 5.85 µM; in the experiment with HL-60 [2], 2.1 µM.

The values are drawn from ChEMBL document CHEMBL4130550, “Antiproliferative Dimeric Aporphinoid Alkaloids from the Roots of Thalictrum cultratum” (J Nat Prod, 2017).
